Laboratory results from PubChem BioAssay.
Records with an inconclusive call do not appear.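 The calls were made as follows, unless noted: active = viability increase at or above a cutoff of the median across tested compounds plus 3 SD (cut at about 8.5% in these data, passing the limit was not always enough); inconclusive = some gains above the cutoff, reason not given; inactive = the rest.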

Tests used:
[1] = S. cerevisiae growth inhibition in permissive medium (OD615), pilot counter-assay for S. cerevisiae lifespan shortening project, permissive growth control (AID 705;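 active = growth inhibition above 25% in both replicates, a cutoff set 3 SD above the mean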); settings: OD615, 24 h, at 10 µM, active compounds read high
Procedure, shortened: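 Material: engineered DeaD yeast; compound dosing: one dose 10 µM, DMSO 0.25% final; measure: yeast growth inhibition indicated by reduced 24 h OD615; detection: OD615 turbidity read; incubation: cells pre-grown 4 h, then 24 h compound exposure, 30 °C humidified; medium: permissive synthetic complete medium with raffinose and galactose carbon sources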

[2] = S. cerevisiae growth inhibition in restrictive medium, OD615, pilot screen, restrictive growth control, yeast lifespan reduction project (AID 706;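 active = growth inhibition above a set limit, 3 SD over mean compound inhibition, in both replicates, cut at about 43% in these data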;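 also: modified DeaD lifespan yeast strain shifted to restrictive glucose medium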); settings: OD615, 48 h, at 10 µM, active compounds read high
Procedure, shortened: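 material = engineered S. cerevisiae DeaD strain | medium = glucose-based CSMM-D restrictive medium | times = 4 h pre-incubation, 48 h exposure at 30 °C | technique = OD615 absorbance reading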

[3] = doxorubicin toxicity protection in MRP-1 cells – H69AR cells, CellTiter-Glo, duplicate, MRP-1 activator project, pilot screen (AID 807); settings: H69AR viability with doxorubicin, CellTiter-Glo luminescence; at 10 µM; active compounds read high;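 also: compound pretreatment 18-22 h then 72 h combined with doxorubicin; 0% = doxorubicin alone and 100% = vehicle without doxorubicin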
[4] = viability of HCT116 without oncogenic beta-catenin – human colon tumor cells, pilot screen (AID 823;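 active = cell viability at or below a set limit in both duplicate runs, the limit being the all-compound median minus 4 SD, cut at about 23% in these data, passing the limit was not always enough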;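 also: 0% = wells killed by 20 µM Hyamine and 100% = untreated DMSO cell wells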); settings: HCT116 beta-catenin knockout viability, CellTiter-Glo, 60 h; at 10 µM; active compounds read low
[5] = viability of PTEN-null HCT116 cells – cell-based, HCT116 clonal line, CellTiter-Glo, pilot screen (AID 824;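 active = viability at or below 27.92% in each of two runs, the all-compound median minus 4 SD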;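 also: 0% = 20 µM Hyamine control and 100% = vehicle cell control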); settings: HCT116 PTEN-deleted viability, 60 h, at 10 µM, active compounds read low
[6] = RAM pathway blockade in budding yeast – dse1pr::URA3 reporter, 5-FOA selection, pilot screen (AID 869;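 active = inhibition over a set limit, the all-compound mean plus 3 SD, in both replicate runs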;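 also: 0% = DMSO wells with no growth and 100% = 10 µM 1-NA-PP1 with full growth; RAM network block rescues cells from 5-FOA so hits raise OD615 growth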); settings: S. cerevisiae dse1pr::URA3 5-FOA growth, OD615, 2 d; at 10 µM; active compounds read high; strain carries analog-sensitive mutant Cbk1 kinase
[7] = RAM signaling pathway blockade in yeast – S. cerevisiae, Pdr1DBD-CYC8 efflux-inhibited sensitized strain, primary screen (AID 1298;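 active = RAM network inhibition above 8.4% in each of two replicates, 3 SD over the compound average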;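 also: 0% = DMSO untreated cells without growth and 100% = 10 µM 1-NA-PP1 full growth; higher means more yeast growth rescued from 5-FOA killing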); settings: S. cerevisiae cbk1-as DSE1-URA3 strain, 5-FOA growth OD615, 2 d; at 50 µM; active compounds read high

COc1cc(C2C(C(=O)Nc3ccc(F)cc3)=C(C)Nc3nc(CCCO)nn32)cc(OC)c1OC (stereo not drawn)
inactive: growth inhibition [1] -2.56% | growth inhibition [2] -11.4% | viability increase [3] -1.09% | viability [4] 105% | viability [5] 92.7% | inhibition [6] 2.58% | RAM network inhibition [7] 1.42%

NC(=O)C1(N2CCCCC2)CCN(C(=O)c2ccccc2)CC1
inactive: growth inhibition [1] -4.24% | growth inhibition [2] -19.4% | viability increase [3] -1.09% | viability [4] 103% | viability [5] 90.4% | inhibition [6] 0.21% | RAM network inhibition [7] 5.36%

Cc1cc(N2C(=O)C3C4c5ccccc5C(c5ccccc54)C3C2=O)no1 (stereo not drawn)
inactive: growth inhibition [1] -9.23% | growth inhibition [2] -12.7% | viability increase [3] -2.14% | viability [4] 80.2% | viability [5] 90.7% | inhibition [6] 0.02% | RAM network inhibition [7] 5.19%

Cc1ccc2c(c1)C(c1ccccc1)N(C(=O)c1ccc(Br)o1)CC(=O)N2 (stereo not drawn)
inactive: growth inhibition [1] -8.12% | growth inhibition [2] -8.66% | viability increase [3] -3.95% | viability [4] 76.4% | viability [5] 77.9% | inhibition [6] -0.275% | RAM network inhibition [7] 2.72%

Cc1ccc(C)c(NC(=O)C2CC=CCC2C(=O)O)c1 (stereo not drawn)
inactive: growth inhibition [1] 3.24% | growth inhibition [2] 5.03% | viability increase [3] -0.5% | viability [4] 101% | viability [5] 104% | inhibition [6] 1.96% | RAM network inhibition [7] 4.68%

CC1(C)Cc2c(sc3c2c(=N)n(Cc2ccco2)c(=O)n3Cc2ccc(Cl)cc2)CO1
inactive: growth inhibition [1] -1.16% | growth inhibition [2] 6.14% | viability increase [3] -4.55% | viability [4] 79.9% | viability [5] 70.6% | inhibition [6] 1.69% | RAM network inhibition [7] 4.49%

Cc1noc(NS(=O)(=O)c2ccc(N3Cc4ccccc4C3=O)cc2)c1C
inactive: growth inhibition [1] -3.04% | growth inhibition [2] 0.35% | viability increase [3] -2.74% | viability [4] 102% | viability [5] 104% | inhibition [6] 1.45% | RAM network inhibition [7] 5.3%

COCCNC(=O)c1cc2c(=O)n3cccc(C)c3nc2n1C
inactive: growth inhibition [1] -9.01% | growth inhibition [2] -20.7% | viability increase [3] -5.8% | viability [4] 34.3% | viability [5] 33.9% | inhibition [6] 1.85% | RAM network inhibition [7] 3.01%

CCOc1ccc(C2CC(c3cccc(OC)c3)Nc3ncnn32)cc1 (stereo not drawn)
inactive: growth inhibition [1] -2.08% | growth inhibition [2] -1.26% | viability increase [3] -0.82% | viability [4] 94% | viability [5] 90% | inhibition [6] 1.15% | RAM network inhibition [7] 1.4%

Fc1ccc(-c2nnc(-c3ccc(Cl)cc3Cl)o2)cc1
inactive: growth inhibition [1] -6.69% | growth inhibition [2] -11.2% | viability increase [3] -5.12% | viability [4] 70.6% | viability [5] 64.2% | inhibition [6] 3.06% | RAM network inhibition [7] 3.99%

CCOC(=O)N1CCN(CC(O)c2ccc3cc[nH]c3c2)CC1 (stereo not drawn)
inactive: growth inhibition [1] -10.8% | growth inhibition [2] -0.09% | viability increase [3] -3.2% | viability [4] 88.8% | viability [5] 88.4% | inhibition [6] 1.44% | RAM network inhibition [7] 1.94%

Cn1c(C(=O)N2CCN(c3ccc(F)cc3)CC2)cc2c(=O)n(C)c3ccccc3c21
inactive: growth inhibition [1] -6.62% | growth inhibition [2] -10.8% | viability increase [3] -2.2% | viability [4] 95.1% | viability [5] 85% | inhibition [6] 1.64% | RAM network inhibition [7] 1.39%

CC(C)=C(NC(=O)c1ccccc1)C(=O)NCCCC(=O)O
inactive: growth inhibition [1] -7.54% | growth inhibition [2] -18.8% | viability increase [3] -0.03% | viability [4] 100% | viability [5] 103% | inhibition [6] 1.5% | RAM network inhibition [7] 2.34%

O=C(Cn1cc2c(n1)CCCC2)NCCCN1CCN(C2CCCCC2)CC1
inactive: growth inhibition [1] -3.58% | growth inhibition [2] 9.3% | viability increase [3] -0.74% | viability [4] 101% | viability [5] 93.1% | inhibition [6] 1.92% | RAM network inhibition [7] 0.77%

Nc1c(C(=O)Nc2ccc(Cl)cc2)oc2ccccc12
inactive: growth inhibition [1] -21% | growth inhibition [2] -20.9% | viability increase [3] -4.54% | viability [4] 75.3% | viability [5] 72.9% | inhibition [6] 2.38% | RAM network inhibition [7] 2.51%

O=C(/C=N/O)Nc1ccccc1C(=O)O
inactive: growth inhibition [1] -14.8% | growth inhibition [2] -16.7% | viability increase [3] -2.95% | viability [4] 97.1% | viability [5] 98.5% | inhibition [6] 2.12% | RAM network inhibition [7] 4.14%

CCc1nnc(NC(=O)CSc2nnc(Cc3cccn3C)n2CCOC)s1
inactive: growth inhibition [1] -4.61% | growth inhibition [2] 32.5% | viability increase [3] -0.66% | viability [4] 96.8% | viability [5] 98.3% | inhibition [6] 0.98% | RAM network inhibition [7] 2.84%

O=S(=O)(c1cccc2cccnc12)N(CCO)CCO
inactive: growth inhibition [1] -15.2% | growth inhibition [2] -15.5% | viability increase [3] -0.99% | viability [4] 103% | viability [5] 101% | inhibition [6] 2.62% | RAM network inhibition [7] 2.69%

NC(=O)C1(N2CCCCC2)CCN(C(=O)CCCn2c(=O)[nH]c3ccsc3c2=O)CC1
inactive: growth inhibition [1] -6.16% | growth inhibition [2] 2.1% | viability increase [3] -1.61% | viability [4] 93.5% | viability [5] 91.6% | inhibition [6] 1.89% | RAM network inhibition [7] 0.48%

COC(=O)C1(C)Nc2ccccc2C(=O)N1c1ccccc1C (stereo not drawn)
inactive: growth inhibition [1] -7.67% | growth inhibition [2] -8.55% | viability increase [3] -0.74% | viability [4] 104% | viability [5] 102% | inhibition [6] 2.51% | RAM network inhibition [7] 5.2%

CC1(C)CC(=O)C=C(NCc2cccnc2)C1
inactive: growth inhibition [1] -4.83% | growth inhibition [2] -11.8% | viability increase [3] -1.4% | viability [4] 92.2% | viability [5] 94.9% | inhibition [6] -0.505% | RAM network inhibition [7] 1.01%

CC(C)(C)NC(=O)c1cnn2c1NC(c1ccc(F)cc1)CC2C(F)(F)F (stereo not drawn)
inactive: growth inhibition [1] -14.6% | growth inhibition [2] -18.1% | viability increase [3] -0.08% | viability [4] 89.5% | viability [5] 87.1% | inhibition [6] 3.81% | RAM network inhibition [7] 6.9%

CCCN1CCC(N(C)CCc2ccc(OC)c(OC)c2)CC1
inactive: growth inhibition [1] -7.87% | growth inhibition [2] -16.1% | viability increase [3] -0.93% | viability [4] 88.4% | viability [5] 94.5% | inhibition [6] 0.465% | RAM network inhibition [7] 2.37%

Cn1c(C(=O)N2CCN(c3ccc(Cl)cc3)CC2)cc2c(=O)n(C)c3ccccc3c21
inactive: growth inhibition [1] -9.61% | growth inhibition [2] 2.92% | viability increase [3] -0.43% | viability [4] 93% | viability [5] 90.6% | inhibition [6] 2.57% | RAM network inhibition [7] 2.59%
